Experimental findings from ChEMBL document CHEMBL1681732, “Synthesis and SAR of sulfoxide substituted carboxyquinolines as NK3 receptor antagonists” (Bioorg Med Chem Lett, 2011) are described below.

The target of data set [1] is Voltage-gated inwardly rectifying potassium channel KCNH2 (Homo sapiens, UniProt Q12809). Put plainly: Inhibition of human ERG.
Data set [2] is described as follows: Intrinsic clearance in human liver microsomes assessed per mg of protein. Type of data set: ADME, Microsome. A general note: Liver microsomes are vesicles of endoplasmic reticulum, rich in cytochrome P450 enzymes.
Data set [3] can be described thus: Ratio of drug level in brain to plasma in rat at 3 umol/kg, iv after 1 hr. The following applies: brain and plasma, read-out: BPR. It is filed as ADME, organism-based. In outline: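 Rat dosed iv at 3 µmol/kg. Total brain and plasma levels taken 1 h post dose, and their ratio reported.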
Data set [4] in a line: Equilibrium solubility of the compound. Type of data set: physicochemical.
Data set [5] concerns MDR1. The experiment in a line: Efflux ratio of permeability in MDCK cells expressing human MDR1. It is filed as ADME, cell-based, Canis lupus familiaris. Particulars: dog, MDCK-MDR1. The method in brief:
(§1)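 Permeability measured in MDCK cells expressing human MDR1. Papp is expressed in 10^-6 cm/s and reported together with the efflux ratio.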

Another data set concerns the target T1, Neuromedin-K receptor (Homo sapiens, UniProt P29371).
T1 sequence (P29371 whole entry): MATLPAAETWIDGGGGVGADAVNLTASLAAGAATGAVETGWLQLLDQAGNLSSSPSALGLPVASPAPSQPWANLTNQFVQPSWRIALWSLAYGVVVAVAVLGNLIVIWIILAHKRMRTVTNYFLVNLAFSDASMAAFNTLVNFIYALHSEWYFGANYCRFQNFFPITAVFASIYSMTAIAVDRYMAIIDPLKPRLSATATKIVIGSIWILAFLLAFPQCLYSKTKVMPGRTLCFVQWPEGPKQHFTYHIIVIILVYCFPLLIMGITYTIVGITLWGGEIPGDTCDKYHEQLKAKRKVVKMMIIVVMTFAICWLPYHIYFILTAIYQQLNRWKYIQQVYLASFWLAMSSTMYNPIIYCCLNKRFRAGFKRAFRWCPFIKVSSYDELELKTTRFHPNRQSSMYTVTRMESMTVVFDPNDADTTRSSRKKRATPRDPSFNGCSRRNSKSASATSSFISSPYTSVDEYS
Put plainly: Antagonist activity at human NK3 receptor expressed in CHO cells assessed as inhibition of senktide-induced calcium flux by FLIPR assay. It is filed as functional, cell-based. In outline:
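FLIPR functional assay in CHO cells stably expressing human recombinant NK3 receptor. EC50 given as mean ± SEM (n ≥ 2), or as a single value where n = 1. Tested as 1:1 diastereomer mixtures unless marked as a single isomer.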
A general note: Calcium assays in cells follow changes in intracellular calcium, usually with a dye or a luminescent sensor.

A short description of data set [6]: Lipophilicity, log D of the compound. Particulars: octanol/water. Type of data set: physicochemical.
Data set [7] is described as follows: Oral bioavailability in rat. Particulars: in vivo. Type of data set: ADME, organism-based.
Data set [8] has as its system MDR1. Put plainly: Apparent permeability across MDCK cells expressing human MDR1. Type of data set: ADME, cell-based, Canis lupus familiaris. Particulars: dog, MDCK-MDR1. In outline: as §1
Data set [9] is described as follows: Clearance in rat plasma. It is filed as ADME, organism-based.
The subject of the next data set is Gerbillinae. The experiment in a line: Reversal of senktide-induced locomotor activity in ip dosed gerbil. It is filed as functional.
Data set [10] can be described thus: Selectivity ratio of EC50 for human NK3 receptor to EC50 for NK1 receptor.
Data set [11] can be described thus: Half life in rat. Type of data set: ADME, organism-based. The following applies: in vivo.
Data set [12] can be described thus: Selectivity ratio of EC50 for human NK3 receptor to EC50 for NK2 receptor.
A short description of data set [13]: Half life in dog. Type of data set: ADME, organism-based, Canis lupus familiaris. Particulars: in vivo.
Data set [14] can be described thus: Oral bioavailability in dog. It is filed as ADME, organism-based, Canis lupus familiaris. The following applies: in vivo.
A short description of data set [15]: Plasma clearance in dog. Type of data set: ADME, organism-based, Canis lupus familiaris.

Converted amounts (≈) assume the structure as drawn. Some results are limits rather than exact numbers.

Sequence of Voltage-gated inwardly rectifying potassium channel KCNH2 (Q12809 whole entry): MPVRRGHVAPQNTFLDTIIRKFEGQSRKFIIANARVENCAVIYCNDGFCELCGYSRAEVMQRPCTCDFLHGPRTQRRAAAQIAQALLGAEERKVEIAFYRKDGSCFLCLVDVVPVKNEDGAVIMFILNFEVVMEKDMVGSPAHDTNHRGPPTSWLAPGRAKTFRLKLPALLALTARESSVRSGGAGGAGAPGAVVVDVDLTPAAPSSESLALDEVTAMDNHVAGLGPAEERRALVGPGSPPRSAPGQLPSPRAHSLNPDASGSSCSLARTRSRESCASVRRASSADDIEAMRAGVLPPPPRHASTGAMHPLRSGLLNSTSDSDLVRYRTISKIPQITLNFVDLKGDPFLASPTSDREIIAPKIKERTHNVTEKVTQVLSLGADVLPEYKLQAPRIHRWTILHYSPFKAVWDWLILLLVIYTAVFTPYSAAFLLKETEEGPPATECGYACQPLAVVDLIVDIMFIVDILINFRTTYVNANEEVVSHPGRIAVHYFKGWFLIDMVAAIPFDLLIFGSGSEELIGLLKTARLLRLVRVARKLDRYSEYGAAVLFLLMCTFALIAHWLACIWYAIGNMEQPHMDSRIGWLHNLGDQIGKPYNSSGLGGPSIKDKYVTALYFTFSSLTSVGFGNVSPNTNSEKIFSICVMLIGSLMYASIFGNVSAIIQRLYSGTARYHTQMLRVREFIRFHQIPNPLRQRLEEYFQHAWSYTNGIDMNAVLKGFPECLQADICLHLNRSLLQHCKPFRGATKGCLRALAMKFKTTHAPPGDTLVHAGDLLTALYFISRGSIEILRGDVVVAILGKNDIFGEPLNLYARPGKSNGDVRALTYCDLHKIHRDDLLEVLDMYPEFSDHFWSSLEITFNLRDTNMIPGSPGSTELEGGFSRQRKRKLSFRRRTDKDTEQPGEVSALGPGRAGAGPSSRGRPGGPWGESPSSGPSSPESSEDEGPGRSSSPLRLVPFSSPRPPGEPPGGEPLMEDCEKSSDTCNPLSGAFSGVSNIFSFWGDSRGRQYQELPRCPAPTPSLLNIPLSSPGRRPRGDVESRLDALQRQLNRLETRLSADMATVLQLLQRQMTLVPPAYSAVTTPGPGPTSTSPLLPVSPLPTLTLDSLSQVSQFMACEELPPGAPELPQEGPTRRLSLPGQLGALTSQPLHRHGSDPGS

In the case of `CC[C@H](NC(=O)c1c([S@+](C)[O-])c(-c2ccccc2)nc2ccccc12)c1ccccc1`, the INH in data set [1] is greater than 33 µM. Moreover, the microsomal CLint in data set [2] turned out to be 23 µL/min/mg. For the same molecule, the Kp at 1 h in data set [3] worked out at 0.4. The same molecule returned a solubility (thermodynamic) in data set [4] of 270 µM (≈ 116 µg/mL). Besides, the efflux ratio in the data set on MDR1 [5] turned out to be 1.3. In addition, at Neuromedin-K receptor, the EC50 was 3.7 nM. This molecule registered a logD in data set [6] of 3. The same molecule returned a bioavailability in [7] of 60%. Besides, the Papp in the data set on MDR1 [8] worked out at 28 ×10⁻⁶ cm/s. In [9], this molecule displayed a clearance of 60 mL/min/kg. Besides, in the data set with Gerbillinae, the Activity result is “Dose-dependent effect” and the ED50 turned out to be 0.75 µmol/kg. For the same molecule, the Ratio EC50 in data set [10] is greater than 2700. Further, the half-life in data set [11] is 3 h. The Ratio EC50 in [12] is 1860.
In the case of `CC[C@H](NC(=O)c1c(C[S@+](C)[O-])c(-c2ccccc2)nc2ccccc12)c1ccccc1`, the INH in [1] is greater than 33 µM. This molecule yielded a microsomal CLint in [2] of 8.4 µL/min/mg. In [13], this molecule gave a half-life of 6.7 h. In [14], this molecule gave a bioavailability of 89%. In data set [4], this molecule gave a thermodynamic solubility of 53 µM (≈ 23.5 µg/mL). Further, the efflux ratio with MDR1 [5] was determined as 3.7. For the same molecule, on Neuromedin-K receptor, the EC50 is 5.3 nM. In data set [6], the logD is 3.5. In the data set on MDR1 [8], the Papp worked out at 9.9 ×10⁻⁶ cm/s. In addition, the 50% effective dose (ED50) in the data set with Gerbillinae came out at 2 µmol/kg. For the same molecule, the clearance in data set [15] was 2.3 mL/min/kg. Besides, the Ratio EC50 was greater than 660 in [10] and 170 in data set [12].

For orientation: microsomal CLint means the rate of metabolic loss divided by the concentration. A word on the thermodynamic solubility: it is the concentration in solution at equilibrium with solid. By efflux ratio is commonly meant the permeability from basolateral to apical divided by that in the opposite direction, in the common usage. The term EC50 denotes the concentration giving half of the maximal effect. Broadly, the logD is the decadic logarithm of the distribution of all forms, ionised or not, between an organic phase and buffer at a given pH. Lower therefore signals lower lipophilicity. One may read the bioavailability as dose-corrected exposure relative to a reference, in per cent. A higher bioavailability goes with much systemic uptake. The term Papp denotes a coefficient for how fast a substance crosses the barrier. One may read the clearance as the rate of elimination divided by the concentration. By ED50 is commonly meant the dose that gives a 50% effect, or the effect in half of the subjects. As a reminder, the half-life is how long it takes for the measured level to halve. A lower half-life goes with fast loss.
